Reference: ChEMBL document CHEMBL1143805, “Synthesis and antimicrobial activities of some novel 1,2,4-triazolo[3,4-b]-1,3,4-thiadiazoles and 1,2,4-triazolo[3,4-b]-1,3,4-thiadiazines carrying thioalkyl and sulphonyl phenoxy moieties” (2007)
In brackets after ≈: the same amount, converted by molar mass.

Experiments:
Aspergillus fumigatus = test: Antifungal activity against Aspergillus fumigatus NCIM 902; type: functional; details: for MIC: Aspergillus fumigatus, NCIM 902
Staphylococcus aureus = test: Antibacterial activity against Staphylococcus aureus ATCC 25923; type: functional; details: for MIC: Staphylococcus aureus, ATCC 25923
Procedure, shortened: (§1)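 MIC by serial dilution in Mueller-Hinton broth tubes, pH adjusted to 5.0 with phosphate buffer. A standardized bacterial suspension was inoculated and incubated 16-18 h at 37 °C, and MIC was read as the lowest concentration with no visible growth. Zones were also measured in agar wells on seeded plates, with compounds in DMSO and a DMSO control, triplicate plates, 37 °C for 3-4 days.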

Trichophyton benhamiae = test: Antifungal activity against Trichophyton mentagrophytes; type: functional, Arthroderma benhamiae; details: for MIC: Trichophyton benhamiae
Procedure, shortened: (§2)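 Agar-well diffusion on Sabouraud agar at pH 5.7. Plates were lawned with a saline spore suspension (one loopful in 3 ml), decanted and dried 1 h at 37 °C. Compounds in DMSO went into punched wells, with a DMSO solvent control. Plates were run in triplicate and kept at 37 °C for 3-4 days, with inhibition-zone diameter as read-out.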

Aspergillus flavus = test: Antifungal activity against Aspergillus flavus NCIM 524; type: functional; details: for MIC: Aspergillus flavus, NCIM 524; procedure, shortened: as §2
Klebsiella pneumoniae = test: Antibacterial activity against Klebsiella pneumoniae; type: functional; details: for MIC: Klebsiella pneumoniae; procedure, shortened: as §1
Talaromyces marneffei = test: Antifungal activity against Penicillium marneffei; type: functional; details: for MIC: Talaromyces marneffei; procedure, shortened: as §2
Escherichia coli = test: Antibacterial activity against Escherichia coli ATCC 25922; type: functional; details: for MIC: Escherichia coli, ATCC 25922; procedure, shortened: as §1
Pseudomonas aeruginosa = test: Antibacterial activity against Pseudomonas aeruginosa ATCC 27853; type: functional; details: for MIC: Pseudomonas aeruginosa, ATCC 27853; procedure, shortened: as §1

Row | Compound | inhibition zone (IZ) (Aspergillus fumigatus) | MIC (Aspergillus fumigatus) | inhibition zone (IZ) (Staphylococcus aureus) | MIC (Staphylococcus aureus) | inhibition zone (IZ) (Trichophyton benhamiae) | MIC (Trichophyton benhamiae) | inhibition zone (IZ) (Aspergillus flavus) | MIC (Aspergillus flavus) | inhibition zone (IZ) (Klebsiella pneumoniae) | MIC (Klebsiella pneumoniae) | inhibition zone (IZ) (Talaromyces marneffei) | MIC (Talaromyces marneffei) | inhibition zone (IZ) (Escherichia coli) | MIC (Escherichia coli) | inhibition zone (IZ) (Pseudomonas aeruginosa) | MIC (Pseudomonas aeruginosa)
1 | CSc1ccc(OCc2nnc3sc(-c4ccc(C)cc4)nn23)cc1 | 16 mm | 6.25 µg/mL (≈ 17 µM) | 16 mm | 6.25 µg/mL (≈ 17 µM) | 16 mm | 6.25 µg/mL (≈ 17 µM) | 16 mm | 6.25 µg/mL (≈ 17 µM) | 16 mm | 6.25 µg/mL (≈ 17 µM) | 16 mm | 6.25 µg/mL (≈ 17 µM) | 16 mm | 6.25 µg/mL (≈ 17 µM) | 16 mm | 6.25 µg/mL (≈ 17 µM)
2 | CSc1ccc(OCc2nnc3sc(-c4cccc(Cl)c4Cl)nn23)cc1 | 16 mm | 6.25 µg/mL (≈ 14.8 µM) | 16 mm | 6.25 µg/mL (≈ 14.8 µM) | 16 mm | 6.25 µg/mL (≈ 14.8 µM) | 16 mm | 6.25 µg/mL (≈ 14.8 µM) | 16 mm | 6.25 µg/mL (≈ 14.8 µM) | 16 mm | 6.25 µg/mL (≈ 14.8 µM) | 16 mm | 6.25 µg/mL (≈ 14.8 µM) | 16 mm | 6.25 µg/mL (≈ 14.8 µM)
3 | CSc1ccc(OCc2nnc3sc(Cc4ccccc4)nn23)cc1 | 16 mm | 6.25 µg/mL (≈ 17 µM) | 16 mm | 6.25 µg/mL (≈ 17 µM) | 16 mm | 6.25 µg/mL (≈ 17 µM) | 16 mm | 6.25 µg/mL (≈ 17 µM) | 16 mm | 6.25 µg/mL (≈ 17 µM) | 16 mm | 6.25 µg/mL (≈ 17 µM) | 16 mm | 6.25 µg/mL (≈ 17 µM) | 16 mm | 6.25 µg/mL (≈ 17 µM)
4 | CS(=O)(=O)c1ccc(OCc2nnc3sc(-c4ccccc4Cl)nn23)cc1 | 11 mm | 12.5 µg/mL (≈ 29.7 µM) | 11 mm | 12.5 µg/mL (≈ 29.7 µM) | 11 mm | 12.5 µg/mL (≈ 29.7 µM) | 11 mm | 12.5 µg/mL (≈ 29.7 µM) | 11 mm | 12.5 µg/mL (≈ 29.7 µM) | <10 mm | 25 µg/mL (≈ 59.4 µM) | 11 mm | 12.5 µg/mL (≈ 29.7 µM) | 11 mm | 12.5 µg/mL (≈ 29.7 µM)
5 | CS(=O)(=O)c1ccc(OCc2nnc3sc(-c4cccc(Cl)c4)nn23)cc1 | 11 mm | 12.5 µg/mL (≈ 29.7 µM) | 11 mm | 12.5 µg/mL (≈ 29.7 µM) | 11 mm | 12.5 µg/mL (≈ 29.7 µM) | 11 mm | 12.5 µg/mL (≈ 29.7 µM) | 11 mm | 12.5 µg/mL (≈ 29.7 µM) | <10 mm | 25 µg/mL (≈ 59.4 µM) | 11 mm | 12.5 µg/mL (≈ 29.7 µM) | 11 mm | 12.5 µg/mL (≈ 29.7 µM)
6 | CS(=O)(=O)c1ccc(OCc2nnc3n2N=C(c2ccc(Cl)cc2Cl)CS3)cc1 | 11 mm | 12.5 µg/mL (≈ 26.6 µM) | 11 mm | 12.5 µg/mL (≈ 26.6 µM) | 11 mm | 12.5 µg/mL (≈ 26.6 µM) | 11 mm | 12.5 µg/mL (≈ 26.6 µM) | 11 mm | 12.5 µg/mL (≈ 26.6 µM) | <10 mm | 25 µg/mL (≈ 53.3 µM) | 11 mm | 12.5 µg/mL (≈ 26.6 µM) | 11 mm | 12.5 µg/mL (≈ 26.6 µM)
7 | CS(=O)(=O)c1ccc(OCc2nnc3sc(Cc4ccccc4)nn23)cc1 | 11 mm | 12.5 µg/mL (≈ 31.2 µM) | 11 mm | 12.5 µg/mL (≈ 31.2 µM) | 11 mm | 12.5 µg/mL (≈ 31.2 µM) | 11 mm | 12.5 µg/mL (≈ 31.2 µM) | 11 mm | 12.5 µg/mL (≈ 31.2 µM) | <10 mm | 25 µg/mL (≈ 62.4 µM) | 11 mm | 12.5 µg/mL (≈ 31.2 µM) | 11 mm | 12.5 µg/mL (≈ 31.2 µM)
8 | CSc1ccc(OCc2nnc3sc(-c4ccc(N)cc4)nn23)cc1 | 16 mm | 6.25 µg/mL (≈ 16.9 µM) | 16 mm | 6.25 µg/mL (≈ 16.9 µM) | 16 mm | 6.25 µg/mL (≈ 16.9 µM) | 16 mm | 6.25 µg/mL (≈ 16.9 µM) | 16 mm | 6.25 µg/mL (≈ 16.9 µM) | 16 mm | 6.25 µg/mL (≈ 16.9 µM) | 16 mm | 6.25 µg/mL (≈ 16.9 µM) | 16 mm | 6.25 µg/mL (≈ 16.9 µM)
9 | CCSc1ccc(OCc2nnc3sc(-c4ccccc4)nn23)cc1 | 16 mm | 6.25 µg/mL (≈ 17 µM) | 16 mm | 6.25 µg/mL (≈ 17 µM) | 16 mm | 6.25 µg/mL (≈ 17 µM) | 16 mm | 6.25 µg/mL (≈ 17 µM) | 16 mm | 6.25 µg/mL (≈ 17 µM) | 16 mm | 6.25 µg/mL (≈ 17 µM) | 16 mm | 6.25 µg/mL (≈ 17 µM) | 16 mm | 6.25 µg/mL (≈ 17 µM)
10 | CS(=O)(=O)c1ccc(OCc2nnc3sc(-c4ccccc4)nn23)cc1 | 11 mm | 12.5 µg/mL (≈ 32.3 µM) | 11 mm | 12.5 µg/mL (≈ 32.3 µM) | 11 mm | 12.5 µg/mL (≈ 32.3 µM) | 11 mm | 12.5 µg/mL (≈ 32.3 µM) | 11 mm | 12.5 µg/mL (≈ 32.3 µM) | <10 mm | 25 µg/mL (≈ 64.7 µM) | 11 mm | 12.5 µg/mL (≈ 32.3 µM) | 11 mm | 12.5 µg/mL (≈ 32.3 µM)
11 | CS(=O)(=O)c1ccc(OCc2nnc3n2N=C(c2ccc(O)c(C(N)=O)c2)CS3)cc1 | 11 mm | 12.5 µg/mL (≈ 27.2 µM) | 11 mm | 12.5 µg/mL (≈ 27.2 µM) | 11 mm | 12.5 µg/mL (≈ 27.2 µM) | 11 mm | 12.5 µg/mL (≈ 27.2 µM) | 11 mm | 12.5 µg/mL (≈ 27.2 µM) | <10 mm | 25 µg/mL (≈ 54.4 µM) | 11 mm | 12.5 µg/mL (≈ 27.2 µM) | 11 mm | 12.5 µg/mL (≈ 27.2 µM)
12 | COc1ccc(-c2nn3c(COc4ccc(SC)cc4)nnc3s2)cc1 | 16 mm | 6.25 µg/mL (≈ 16.3 µM) | 16 mm | 6.25 µg/mL (≈ 16.3 µM) | 16 mm | 6.25 µg/mL (≈ 16.3 µM) | 16 mm | 6.25 µg/mL (≈ 16.3 µM) | 16 mm | 6.25 µg/mL (≈ 16.3 µM) | 16 mm | 6.25 µg/mL (≈ 16.3 µM) | 16 mm | 6.25 µg/mL (≈ 16.3 µM) | 16 mm | 6.25 µg/mL (≈ 16.3 µM)
